ChEMBL document CHEMBL1926550, “Synthesis and antibacterial activity of naphthyridone derivatives containing mono/difluoro-methyloxime pyrrolidine scaffolds” (2012)
Values after ≈ are worked out from the molar mass of the structure shown.

Assays:
Assay type in all cases: functional
Staphylococcus aureus [1] = assay: Antibacterial activity against methicillin-sensitive Staphylococcus aureus 10-2 after 18 hrs by two fold serial dilution method; conditions: 10-2, 18 h
Method in brief: (§1)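 Agar two-fold serial dilution in melted Mueller-Hinton agar, final concentrations 128 down to 0.008 μg/mL. Plates inoculated with 10⁴ cfu and incubated at 35 °C for 18 h. MIC taken as the lowest concentration giving no visible growth on the plate.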

Pseudomonas aeruginosa [2] = assay: Antibacterial activity against Pseudomonas aeruginosa ATCC 27853 after 18 hrs by two fold serial dilution method; conditions: ATCC 27853, 18 h; method in brief: as §1
Escherichia coli [3] = assay: Antibacterial activity against Escherichia coli 09-3 after 18 hrs by two fold serial dilution method; conditions: 09-3, 18 h; method in brief: as §1
[4] = tested on: Staphylococcus epidermidis; assay: Antibacterial activity against methicillin-sensitive Staphylococcus epidermidis 10-1 after 18 hrs by two fold serial dilution method; conditions: 10-1, 18 h; method in brief: as §1
Escherichia coli [5] = assay: Antibacterial activity against Escherichia coli 09-1 after 18 hrs by two fold serial dilution method; conditions: 09-1, 18 h; method in brief: as §1
Staphylococcus aureus [6] = assay: Antibacterial activity against methicillin-sensitive Staphylococcus aureus 10-1 after 18 hrs by two fold serial dilution method; conditions: 10-1, 18 h; method in brief: as §1
Enterococcus faecalis [7] = assay: Antibacterial activity against Enterococcus faecalis 09-1 after 18 hrs by two fold serial dilution method; conditions: 09-1, 18 h; method in brief: as §1
[8] = tested on: Staphylococcus epidermidis; assay: Antibacterial activity against methicillin-resistant Staphylococcus epidermidis 10-1 after 18 hrs by two fold serial dilution method; conditions: 10-1, 18 h
Method in brief: (§2)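 Agar two-fold serial dilution in melted Mueller-Hinton agar, 128 to 0.008 μg/mL. Plates inoculated with 10⁴ cfu, incubated 35 °C for 18 h. MIC taken as lowest concentration giving no visible growth on the plate.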

[9] = tested on: Staphylococcus epidermidis; assay: Antibacterial activity against methicillin-resistant Staphylococcus epidermidis 10-2 after 18 hrs by two fold serial dilution method; conditions: 10-2, 18 h; method in brief: as §2
Escherichia coli [10] = assay: Antibacterial activity against Escherichia coli ATCC 25922 after 18 hrs by two fold serial dilution method; conditions: ATCC 25922, 18 h; method in brief: as §1
Pseudomonas aeruginosa [11] = assay: Antibacterial activity against Pseudomonas aeruginosa 10-2 after 18 hrs by two fold serial dilution method; conditions: 10-2, 18 h; method in brief: as §1
Staphylococcus aureus [12] = assay: Antibacterial activity against methicillin-resistant Staphylococcus aureus 10-3 after 18 hrs by two fold serial dilution method; conditions: 10-3, 18 h; method in brief: as §2
Staphylococcus aureus [13] = assay: Antibacterial activity against methicillin-resistant Staphylococcus aureus 10-1 after 18 hrs by two fold serial dilution method; conditions: 10-1, 18 h; method in brief: as §2
Pseudomonas aeruginosa [14] = assay: Antibacterial activity against Pseudomonas aeruginosa 10-3 after 18 hrs by two fold serial dilution method; conditions: 10-3, 18 h; method in brief: as §1
Escherichia coli [15] = assay: Antibacterial activity against Escherichia coli 10-2 after 18 hrs by two fold serial dilution method; conditions: 10-2, 18 h; method in brief: as §1
Enterococcus faecium [16] = assay: Antibacterial activity against Enterococcus faecium 09-4 after 18 hrs by two fold serial dilution method; conditions: 09-4, 18 h; method in brief: as §1
Streptococcus pneumoniae = assay: Antibacterial activity against Streptococcus pneumoniae 10-1 after 18 hrs by two fold serial dilution method; conditions: 10-1, 18 h; method in brief: as §1
Escherichia coli [17] = assay: Antibacterial activity against Escherichia coli 10-3 after 18 hrs by two fold serial dilution method; conditions: 10-3, 18 h; method in brief: as §1
Pseudomonas aeruginosa [18] = assay: Antibacterial activity against Pseudomonas aeruginosa 10-1 after 18 hrs by two fold serial dilution method; conditions: 10-1, 18 h; method in brief: as §1
Staphylococcus aureus [19] = assay: Antibacterial activity against methicillin-sensitive Staphylococcus aureus 10-3 after 18 hrs by two fold serial dilution method; conditions: 10-3, 18 h; method in brief: as §1
Staphylococcus aureus [20] = assay: Antibacterial activity against methicillin-sensitive Staphylococcus aureus 10-4 after 18 hrs by two fold serial dilution method; conditions: 10-4, 18 h; method in brief: as §1
Staphylococcus aureus [21] = assay: Antibacterial activity against methicillin-sensitive Staphylococcus aureus 10-5 after 18 hrs by two fold serial dilution method; conditions: 10-5, 18 h; method in brief: as §1
[22] = tested on: Staphylococcus epidermidis; assay: Antibacterial activity against methicillin-sensitive Staphylococcus epidermidis 10-2 after 18 hrs by two fold serial dilution method; conditions: 10-2, 18 h; method in brief: as §1
Staphylococcus aureus [23] = assay: Antibacterial activity against methicillin-resistant Staphylococcus aureus 10-2 after 18 hrs by two fold serial dilution method; conditions: 10-2, 18 h; method in brief: as §2
Staphylococcus aureus [24] = assay: Antibacterial activity against methicillin-resistant Staphylococcus aureus 10-4 after 18 hrs by two fold serial dilution method; conditions: 10-4, 18 h; method in brief: as §2
Enterococcus faecalis [25] = assay: Antibacterial activity against Enterococcus faecalis 09-2 after 18 hrs by two fold serial dilution method; conditions: 09-2, 18 h; method in brief: as §1
Klebsiella pneumoniae [26] = assay: Antibacterial activity against Klebsiella pneumoniae 10-3 after 18 hrs by two fold serial dilution method; conditions: 10-3, 18 h; method in brief: as §1
Escherichia coli [27] = assay: Antibacterial activity against Escherichia coli 09-2 after 18 hrs by two fold serial dilution method; conditions: 09-2, 18 h; method in brief: as §1
Klebsiella pneumoniae [28] = assay: Antibacterial activity against Klebsiella pneumoniae 10-1 after 18 hrs by two fold serial dilution method; conditions: 10-1, 18 h; method in brief: as §1
Staphylococcus aureus [29] = assay: Antibacterial activity against methicillin-sensitive Staphylococcus aureus 10-6 after 18 hrs by two fold serial dilution method; conditions: 10-6, 18 h; method in brief: as §1
Enterococcus faecium [30] = assay: Antibacterial activity against Enterococcus faecium 09-3 after 18 hrs by two fold serial dilution method; conditions: 09-3, 18 h; method in brief: as §1
Klebsiella pneumoniae [31] = assay: Antibacterial activity against Klebsiella pneumoniae 09-2 after 18 hrs by two fold serial dilution method; conditions: 09-2, 18 h; method in brief: as §1
Enterococcus faecium [32] = assay: Antibacterial activity against Enterococcus faecium 09-5 after 18 hrs by two fold serial dilution method; conditions: 09-5, 18 h; method in brief: as §1
Enterococcus faecium [33] = assay: Antibacterial activity against Enterococcus faecium 09-1 after 18 hrs by two fold serial dilution method; conditions: 09-1, 18 h; method in brief: as §1
Escherichia coli [34] = assay: Antibacterial activity against Escherichia coli 10-1 after 18 hrs by two fold serial dilution method; conditions: 10-1, 18 h; method in brief: as §1
Staphylococcus aureus [35] = assay: Antibacterial activity against Staphylococcus aureus ATCC 25923 after 18 hrs by two fold serial dilution method; conditions: ATCC 25923, 18 h; method in brief: as §1
Enterococcus faecium [36] = assay: Antibacterial activity against Enterococcus faecium 09-2 after 18 hrs by two fold serial dilution method; conditions: 09-2, 18 h; method in brief: as §1
Enterococcus faecium [37] = assay: Antibacterial activity against Enterococcus faecium 09-6 after 18 hrs by two fold serial dilution method; conditions: 09-6, 18 h; method in brief: as §1

Row | SMILES | MIC (Staphylococcus aureus [1]) [µg/mL] | MIC (Pseudomonas aeruginosa [2]) [µg/mL] | MIC (Escherichia coli [3]) [µg/mL] | MIC [4] [µg/mL] | MIC (Escherichia coli [5]) [µg/mL] | MIC (Staphylococcus aureus [6]) [µg/mL] | MIC (Enterococcus faecalis [7]) [µg/mL] | MIC [8] [µg/mL] | MIC [9] [µg/mL] | MIC (Escherichia coli [10]) [µg/mL] | MIC (Pseudomonas aeruginosa [11]) [µg/mL] | MIC (Staphylococcus aureus [12]) [µg/mL] | MIC (Staphylococcus aureus [13]) [µg/mL] | MIC (Pseudomonas aeruginosa [14]) [µg/mL] | MIC (Escherichia coli [15]) [µg/mL] | MIC (Enterococcus faecium [16]) [µg/mL] | MIC (Streptococcus pneumoniae) [µg/mL] | MIC (Escherichia coli [17]) [µg/mL] | MIC (Pseudomonas aeruginosa [18]) [µg/mL] | MIC (Staphylococcus aureus [19]) [µg/mL] | also measured
1 | NCC1CN(c2nc3c(cc2F)c(=O)c(C(=O)O)cn3-c2ccc(F)cc2F)C/C1=N\OCF (racemic) | 4 (≈ 8.34 µM) | 16 (≈ 33.4 µM) | > 128 | 32 (≈ 66.8 µM) | 128 (≈ 267 µM) | 0.06 (≈ 0.125 µM) | 32 (≈ 66.8 µM) | 4 (≈ 8.34 µM) | 8 (≈ 16.7 µM) | 0.125 (≈ 0.261 µM) | > 128 | 64 (≈ 134 µM) | 64 (≈ 134 µM) | 32 (≈ 66.8 µM) | 4 (≈ 8.34 µM) | 0.5 (≈ 1.04 µM) | 0.125 (≈ 0.261 µM) | 32 (≈ 66.8 µM) | 4 (≈ 8.34 µM) | 0.125 (≈ 0.261 µM) | MIC (Staphylococcus aureus [20]): 0.125 µg/mL (≈ 0.261 µM); MIC (Staphylococcus aureus [21]): 0.125 µg/mL (≈ 0.261 µM); MIC [22]: 32 µg/mL (≈ 66.8 µM); MIC (Staphylococcus aureus [23]): 16 µg/mL (≈ 33.4 µM); MIC (Staphylococcus aureus [24]): 64 µg/mL (≈ 134 µM); MIC (Enterococcus faecalis [25]): 32 µg/mL (≈ 66.8 µM); MIC (Klebsiella pneumoniae [26]): 4 µg/mL (≈ 8.34 µM); MIC (Escherichia coli [27]): > 128 µg/mL; MIC (Klebsiella pneumoniae [28]): 0.5 µg/mL (≈ 1.04 µM); MIC (Staphylococcus aureus [29]): 0.125 µg/mL (≈ 0.261 µM); MIC (Enterococcus faecium [30]): 32 µg/mL (≈ 66.8 µM); MIC (Klebsiella pneumoniae [31]): > 128 µg/mL; MIC (Enterococcus faecium [32]): 64 µg/mL (≈ 134 µM); MIC (Enterococcus faecium [33]): 64 µg/mL (≈ 134 µM); MIC (Escherichia coli [34]): 128 µg/mL (≈ 267 µM); MIC (Staphylococcus aureus [35]): 0.25 µg/mL (≈ 0.521 µM); MIC (Enterococcus faecium [36]): 64 µg/mL (≈ 134 µM); MIC (Enterococcus faecium [37]): 0.5 µg/mL (≈ 1.04 µM)
2 | NCC1CN(c2ccc3c(=O)c(C(=O)O)cn(C4CC4)c3n2)C/C1=N\OCF (racemic) | 128 (≈ 329 µM) | 4 (≈ 10.3 µM) | > 128 | 16 (≈ 41.1 µM) | > 128 | 0.03 (≈ 0.077 µM) | 64 (≈ 164 µM) | 32 (≈ 82.2 µM) | 64 (≈ 164 µM) | 0.06 (≈ 0.154 µM) | > 128 | > 128 | > 128 | 32 (≈ 82.2 µM) | 4 (≈ 10.3 µM) | 2 (≈ 5.14 µM) | 0.25 (≈ 0.642 µM) | > 128 | 2 (≈ 5.14 µM) | 0.25 (≈ 0.642 µM) | MIC (Staphylococcus aureus [20]): 0.25 µg/mL (≈ 0.642 µM); MIC (Staphylococcus aureus [21]): 0.125 µg/mL (≈ 0.321 µM); MIC [22]: 32 µg/mL (≈ 82.2 µM); MIC (Staphylococcus aureus [23]): 64 µg/mL (≈ 164 µM); MIC (Staphylococcus aureus [24]): > 128 µg/mL; MIC (Enterococcus faecalis [25]): 64 µg/mL (≈ 164 µM); MIC (Klebsiella pneumoniae [26]): 4 µg/mL (≈ 10.3 µM); MIC (Escherichia coli [27]): > 128 µg/mL; MIC (Klebsiella pneumoniae [28]): 0.5 µg/mL (≈ 1.28 µM); MIC (Staphylococcus aureus [29]): 0.125 µg/mL (≈ 0.321 µM); MIC (Enterococcus faecium [30]): 64 µg/mL (≈ 164 µM); MIC (Klebsiella pneumoniae [31]): > 128 µg/mL; MIC (Enterococcus faecium [32]): 16 µg/mL (≈ 41.1 µM); MIC (Enterococcus faecium [33]): 64 µg/mL (≈ 164 µM); MIC (Escherichia coli [34]): > 128 µg/mL; MIC (Staphylococcus aureus [35]): 0.25 µg/mL (≈ 0.642 µM); MIC (Enterococcus faecium [36]): 64 µg/mL (≈ 164 µM); MIC (Enterococcus faecium [37]): 1 µg/mL (≈ 2.57 µM)
